# Data published in ChEMBL document CHEMBL2086299, “Melanogenesis inhibitory and fibroblast proliferation accelerating effects of noroleanane- and oleanane-type triterpene oligoglycosides from the flower buds of Camellia japonica” (2012).
# What was measured:
# [1] = Induction of proliferation of neonatal skin fibroblasts assessed as WST-8 formazan accumulation per well at 10 uM after 48 hrs by WST-8 assay relative to control; assay type: functional, Homo sapiens, Skin fibroblast
# Summary of the method: (§1)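 Normal human neonatal skin fibroblasts NB1RGB (DMEM 1 g/L glucose, 10% FBS, 37 °C, 5% CO2) seeded 5.0 × 10^4 cells/well in 96-well plates. Incubated 48 h with compound (DMSO, final 0.1%). Water-soluble WST-8 formazan read at 450 nm (ref 655 nm) and expressed as % of vehicle control.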
# [2] = Induction of proliferation of neonatal skin fibroblasts assessed as protein content per well at 50 uM after 48 hrs by […] relative to control; assay type: functional, Homo sapiens, Skin fibroblast
# Summary of the method: (§2)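 Normal human neonatal skin fibroblasts NB1RGB seeded 5.0 × 10^4 cells/well in 96-well plates. Exposed 48 h to compound (DMSO, final 0.1%). Cellular protein content determined by BCA protein assay and expressed as % of vehicle control.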
# [3] = Induction of proliferation of neonatal skin fibroblasts assessed as WST-8 formazan accumulation per well at 50 uM after 48 hrs by WST-8 assay relative to control; assay type: functional, Homo sapiens, Skin fibroblast; summary of the method: as §1
# [4] = Induction of proliferation of neonatal skin fibroblasts assessed as protein content per well at 10 uM after 48 hrs by […] relative to control; assay type: functional, Homo sapiens, Skin fibroblast; summary of the method: as §2
# [5] = Induction of proliferation of neonatal skin fibroblasts assessed as WST-8 formazan accumulation per well at 5 uM after 48 hrs by WST-8 assay relative to control; assay type: functional, Homo sapiens, Skin fibroblast; summary of the method: as §1
# [6] = Inhibition of melanogenesis in theophylline-stimulated mouse B16-4A5 cells at 10 uM after 72 hrs by microplate reader; assay type: functional; design: scale not given: the % may be the effect or the level left
# Summary of the method: (§3)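 B16 melanoma 4A5 cells seeded 2.0 × 10^4 cells/well in 24-well plates and cultured 24 h. Then 72 h with compound plus 1 mM theophylline (DMSO, final 0.1%). Cells trypsin/EDTA-harvested, washed, lysed in 1 M NaOH (80 °C, 30 min). Lysate melanin read by OD at 405 nm (ref 655 nm). Inhibition (%) = [(A − B)/A] × 100 versus vehicle. Mean ± SEM, n = 4.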
# [7] = Antiproliferative activity against mouse B16-4A5 cells at 5 uM after 72 hrs by WST-8 assay; assay type: functional
# Summary of the method: (§4)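 Murine B16 melanoma 4A5 cells (DMEM 4.5 g/L glucose, 10% FBS) seeded 5.0 × 10^4 cells/well in 96-well plates and cultured 24 h. Then 72 h with 1 mM theophylline plus compound (DMSO, final 0.1%). Cells washed with PBS, WST-8 formazan read at 450 nm (ref 655 nm). Inhibition (%) = [(A − B)/A] × 100 versus vehicle. Mean ± SEM, n = 4.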
# [8] = Induction of proliferation of neonatal skin fibroblasts assessed as WST-8 formazan accumulation per well at 20 uM after 48 hrs by WST-8 assay relative to control; assay type: functional, Homo sapiens, Skin fibroblast; summary of the method: as §1
# [9] = Antiproliferative activity against mouse B16-4A5 cells at 10 uM after 72 hrs by WST-8 assay; assay type: functional; summary of the method: as §4
# [10] = Inhibition of melanogenesis in theophylline-stimulated mouse B16-4A5 cells at 5 uM after 72 hrs by microplate reader; assay type: functional; design: scale not given: the % may be the effect or the level left; summary of the method: as §3
# [11] = Inhibition of melanogenesis in theophylline-stimulated mouse B16-4A5 cells at 20 uM after 72 hrs by microplate reader; assay type: functional; design: scale not given: the % may be the effect or the level left; summary of the method: as §3
# [12] = Antiproliferative activity against mouse B16-4A5 cells at 20 uM after 72 hrs by WST-8 assay; assay type: functional; summary of the method: as §4
# [13] = Induction of proliferation of neonatal skin fibroblasts assessed as protein content per well at 20 uM after 48 hrs […] relative to control; assay type: functional, Homo sapiens, Skin fibroblast; summary of the method: as §2
# [14] = Induction of proliferation of neonatal skin fibroblasts assessed as protein content per well at 5 uM after 48 hrs by […] relative to control; assay type: functional, Homo sapiens, Skin fibroblast; summary of the method: as §2
# [15] = Inhibition of melanogenesis in theophylline-stimulated mouse B16-4A5 cells at 40 uM after 72 hrs by microplate reader; assay type: functional; design: scale not given: the % may be the effect or the level left; summary of the method: as §3
Structure (SMILES),Activity [1] [%],Activity [2] [%],Activity [3] [%],Activity [4] [%],Activity [5] [%],Activity [6] [%],Activity [7] [%],Activity [8] [%],Activity [9] [%],Activity [10] [%],Activity [11] [%],Activity [12] [%],Activity [13] [%],Activity [14] [%],Activity [15] [%]
C/C=C(\C)C(=O)O[C@H]1[C@H](OC(=O)/C(C)=C/C)[C@]2(CO)[C@H](O)[C@H](O)[C@]3(C)C(=CC[C@@H]4[C@@]5(C)CC[C@H](O[C@@H]6O[C@H](C(=O)O)[C@@H](O)[C@H](O[C@@H]7O[C@H](CO)[C@H](O)[C@H](O)[C@H]7O[C@@H]7O[C@@H](C)[C@H](O)[C@@H](O)[C@H]7O)[C@H]6O[C@@H]6O[C@H](CO)[C@@H](O)[C@H](O)[C@H]6O)C(C)(C)[C@@H]5CC[C@]43C)[C@@H]2CC1(C)C [YUCHASAPONIN A],16.6,49.4,16.8,45.3,,,,,,,,,,,
CC1(C)CC[C@]2(O)[C@H](O)C[C@]3(C)C(=CC[C@@H]4[C@@]5(C)CC[C@H](O[C@@H]6O[C@H](C(=O)O)[C@@H](O)[C@H](O[C@@H]7O[C@H](CO)[C@H](O)[C@H](O)[C@H]7O[C@@H]7O[C@H](CO)[C@@H](O)[C@H](O)[C@H]7O)[C@H]6O[C@@H]6O[C@H](CO)[C@H](O)[C@H](O)[C@H]6O)C(C)(C)[C@@H]5CC[C@]43C)[C@@H]2C1 (relative stereo),110,,,110.6,108.3,16.7,1.9,116.2,4.3,21.9,23.3,13.3,114.9,113.9,
O.O=C1O[C@H]([C@@H](O)CO)C(O)=C1OP(=O)([O-])[O-].[Mg+2],123.7,,,109.6,109.2,,,122.8,,,,,117.4,112.8,
OC[C@H]1O[C@@H](Oc2ccc(O)cc2)[C@H](O)[C@@H](O)[C@@H]1O [ARBUTIN],,,,,,-0.1,,,,,13.3,,,,18
CCC/C=C\C(=O)O[C@H]1CC(C)(C)C[C@H]2C3=CC[C@@H]4[C@@]5(C)CC[C@H](O[C@@H]6O[C@H](C(=O)O)[C@@H](O)[C@H](O[C@@H]7O[C@H](CO)[C@H](O)[C@H](O)[C@H]7O[C@@H]7O[C@@H](C)[C@H](O)[C@@H](O)[C@H]7O)[C@H]6O[C@@H]6O[C@H](CO)[C@@H](O)[C@H](O)[C@H]6O)C(C)(C)[C@@H]5CC[C@@]4(C)[C@]3(C)[C@@H](O)[C@@H](O)[C@@]12CO [SASANQUASAPONIN I],34.9,44.8,16.4,71.5,,,,,,,,,,,
C/C=C(\C)C(=O)O[C@H]1CC(C)(C)C[C@H]2C3=CC[C@@H]4[C@@]5(C)CC[C@H](O[C@@H]6O[C@H](C(=O)O)[C@@H](O)[C@H](O[C@@H]7O[C@H](CO)[C@H](O)[C@H](O)[C@H]7O[C@@H]7O[C@@H](C)[C@H](O)[C@@H](O)[C@H]7O)[C@H]6O[C@@H]6O[C@H](CO)[C@@H](O)[C@H](O)[C@H]6O)C(C)(C)[C@@H]5CC[C@@]4(C)[C@]3(C)[C@@H](O)[C@@H](O)[C@@]12CO [SASANQUASAPONIN II],16.8,48.9,16.5,53.9,,,,,,,,,,,
C/C=C(/C)C(=O)O[C@H]1CC(C)(C)C[C@H]2C3=CC[C@@H]4[C@@]5(C)CC[C@H](O[C@@H]6O[C@H](C(=O)O)[C@@H](O)[C@H](O[C@@H]7O[C@H](CO)[C@H](O)[C@H](O)[C@H]7O[C@@H]7O[C@@H](C)[C@H](O)[C@@H](O)[C@H]7O)[C@H]6O[C@@H]6O[C@H](CO)[C@@H](O)[C@H](O)[C@H]6O)C(C)(C)[C@@H]5CC[C@@]4(C)[C@]3(C)[C@@H](O)[C@@H](O)[C@@]12CO [SASANQUASAPONIN III],16.6,48.8,16.8,48.6,,,,,,,,,,,
CC1(C)CC[C@]2(CO)[C@H](O)C[C@]3(C)C(=CC[C@@H]4[C@@]5(C)CC[C@H](O[C@@H]6O[C@H](C(=O)O)[C@@H](O)[C@H](O[C@@H]7O[C@H](CO)[C@H](O)[C@H](O)[C@H]7O[C@@H]7O[C@H](CO)[C@@H](O)[C@H](O)[C@H]7O)[C@H]6O[C@@H]6O[C@H](CO)[C@H](O)[C@H](O)[C@H]6O)C(C)(C)[C@@H]5CC[C@]43C)[C@@H]2C1 [CAMELLIOSIDE D],98.6,,,113.1,107.6,-6.2,16.1,108.6,16.3,0.3,8.3,29.5,94.7,110.7,
CC1(C)CC[C@]2(C=O)[C@H](O)C[C@]3(C)C(=CC[C@@H]4[C@@]5(C)CC[C@H](O[C@@H]6O[C@H](C(=O)O)[C@@H](O)[C@H](O[C@@H]7O[C@H](CO)[C@H](O)[C@H](O)[C@H]7O[C@@H]7O[C@H](CO)[C@@H](O)[C@H](O)[C@H]7O)[C@H]6O[C@@H]6O[C@H](CO)[C@H](O)[C@H](O)[C@H]6O)C(C)(C)[C@@H]5CC[C@]43C)[C@@H]2C1 (relative stereo),102.5,,,120.3,102.1,16.3,17.4,102.2,55,-19.7,91.6,52.8,110,120.4,
CC1(C)CC[C@]2(O)C(=O)C[C@]3(C)C(=CC[C@@H]4[C@@]5(C)CC[C@H](O[C@@H]6O[C@H](C(=O)O)[C@@H](O)[C@H](O[C@@H]7O[C@H](CO)[C@H](O)[C@H](O)[C@H]7O[C@@H]7O[C@H](CO)[C@@H](O)[C@H](O)[C@H]7O)[C@H]6O[C@H]6O[C@@H](CO)[C@@H](O)[C@@H](O)[C@@H]6O)C(C)(C)C5CC[C@]43C)[C@@H]2C1 (stereo not given in full) [CAMELLIOSIDE A],114.3,,,126.9,114.6,36,-3.8,113.6,5.1,12.1,74.9,19.7,113.8,120.8,
CC(=O)O[C@@H]1[C@H](O)[C@@H](O)[C@H](O[C@H]2[C@H](O[C@H]3CC[C@]4(C)[C@H]5CC=C6[C@@H]7CC(C)(C)CC[C@]7(O)C(=O)C[C@@]6(C)[C@]5(C)CC[C@H]4C3(C)C)O[C@H](C(=O)O)[C@@H](O)[C@@H]2O[C@@H]2O[C@H](CO)[C@H](O)[C@H](O)[C@H]2O[C@@H]2O[C@H](CO)[C@@H](O)[C@H](O)[C@H]2O)O[C@@H]1CO [CAMELLIOSIDE B],121.5,,,130,111.5,64.6,11.9,132.1,26,33.1,95,49,130.1,122.3,
